# Source: ChEMBL document CHEMBL3804764, “Synthesis and biological characterization of 3-(imidazol-1-ylmethyl)piperidine sulfonamides as aromatase inhibitors” (Bioorg Med Chem Lett, 2016)
# Biological target: T1, Aromatase (Homo sapiens, UniProt P11511)
# T1 sequence (P11511 whole entry): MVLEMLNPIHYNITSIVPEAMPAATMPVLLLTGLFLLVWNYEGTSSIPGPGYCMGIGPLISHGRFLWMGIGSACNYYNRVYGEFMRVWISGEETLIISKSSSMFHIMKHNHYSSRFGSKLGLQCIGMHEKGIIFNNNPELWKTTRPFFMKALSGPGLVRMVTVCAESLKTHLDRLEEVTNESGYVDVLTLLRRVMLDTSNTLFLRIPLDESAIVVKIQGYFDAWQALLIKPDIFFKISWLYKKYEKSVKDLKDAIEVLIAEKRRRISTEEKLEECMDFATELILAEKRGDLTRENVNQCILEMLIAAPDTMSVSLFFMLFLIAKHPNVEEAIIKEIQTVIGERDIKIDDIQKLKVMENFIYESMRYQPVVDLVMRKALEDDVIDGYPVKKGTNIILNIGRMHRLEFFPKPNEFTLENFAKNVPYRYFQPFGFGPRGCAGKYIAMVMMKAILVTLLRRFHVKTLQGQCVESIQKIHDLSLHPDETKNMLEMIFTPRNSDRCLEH
# Assay: Inhibition of recombinant human aromatase using 7-methoxy-4-trifluoromethyl coumarin as substrate measured at […] conditions by fluorescence analysis
# Procedure, shortened: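 Semiautomated high-throughput fluorometric screen with recombinant human aromatase and 7-methoxy-4-trifluoromethyl coumarin (MFC) substrate. Inhibition read as reduced fluorescence from MFC conversion. Blank values subtracted from sample wells to give net signal. Activity normalized to no-inhibitor wells. Duplicate assays. Racemic compounds tested.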
row,SMILES,IC50 [nM]
1,O=[N+]([O-])c1cccc(Cl)c1Oc1cccc(S(=O)(=O)N2CCCC(Cn3ccnc3)C2)c1 (configuration not stated),9
2,O=S(=O)(c1ccc(F)cc1)N1CCCC(Cn2ccnc2)C1 (configuration not stated),51
3,O=S(=O)(c1ccc(OC2CCCC2)cc1)N1CCCC(Cn2ccnc2)C1 (configuration not stated),14
4,COc1c(C)cc(S(=O)(=O)N2CCCC(Cn3ccnc3)C2)cc1C (configuration not stated),21
5,COc1c(C)cc(S(=O)(=O)N2CCCC(Cn3ccnc3)C2)c(C)c1C (configuration not stated),45
6,COc1ccc(S(=O)(=O)N2CCCC(Cn3ccnc3)C2)c(OC)c1 (configuration not stated),131
7,CS(=O)(=O)c1ccc(S(=O)(=O)N2CCCC(Cn3ccnc3)C2)cc1 (configuration not stated),48
8,N#Cc1ccc(S(=O)(=O)N2CCCC(Cn3ccnc3)C2)cc1 (configuration not stated),36
9,O=S(=O)(c1ccc(F)c(Cl)c1)N1CCCC(Cn2ccnc2)C1 (configuration not stated),14
10,COc1ccc(S(=O)(=O)N2CCCC(Cn3ccnc3)C2)cc1C(C)(C)C (configuration not stated),9
11,O=S(=O)(c1cccc2nsnc12)N1CCCC(Cn2ccnc2)C1 (configuration not stated),54
12,O=S(=O)(c1ccc(F)c(F)c1)N1CCCC(Cn2ccnc2)C1 (configuration not stated),43
13,O=[N+]([O-])c1ccc(S(=O)(=O)N2CCCC(Cn3ccnc3)C2)cc1C(F)(F)F (configuration not stated),16
14,O=S(=O)(c1ccc2c(c1)OCCO2)N1CCCC(Cn2ccnc2)C1 (configuration not stated),13
15,COC(=O)c1ccccc1S(=O)(=O)N1CCCC(Cn2ccnc2)C1 (configuration not stated),53
16,COc1ccc(S(=O)(=O)N2CCCC(Cn3ccnc3)C2)cc1OC (configuration not stated),42
17,Cc1cc(S(=O)(=O)N2CCCC(Cn3ccnc3)C2)ccc1F (configuration not stated),24
18,N#Cc1ccc(S(=O)(=O)N2CCCC(Cn3ccnc3)C2)c(Cl)c1 (configuration not stated),79
19,Cc1cc(F)ccc1S(=O)(=O)N1CCCC(Cn2ccnc2)C1 (configuration not stated),48
20,O=S(=O)(c1ccc(F)c(F)c1F)N1CCCC(Cn2ccnc2)C1 (configuration not stated),46
21,O=C(O)c1cc(S(=O)(=O)N2CCCC(Cn3ccnc3)C2)ccc1O (configuration not stated),339
22,COc1ccc(S(=O)(=O)N2CCCC(Cn3ccnc3)C2)cc1Br (configuration not stated),6
23,COc1ccc(S(=O)(=O)N2CCCC(Cn3ccnc3)C2)cc1F (configuration not stated),14
24,COc1ccc(S(=O)(=O)N2CCCC(Cn3ccnc3)C2)c(C)c1C (configuration not stated),59
25,O=S(=O)(c1ccc(OC2CCCC2)c(F)c1)N1CCCC(Cn2ccnc2)C1 (configuration not stated),22
26,COc1cc([N+](=O)[O-])ccc1S(=O)(=O)N1CCCC(Cn2ccnc2)C1 (configuration not stated),129
27,O=S(=O)(c1ccc2nsnc2c1)N1CCCC(Cn2ccnc2)C1 (configuration not stated),7
